Measurements: ChEMBL document CHEMBL2321661, “Synthesis and biological evaluation of 5-nitropyrimidine analogs with azabicyclic substituents as GPR119 agonists” (Bioorg Med Chem Lett, 2013)

Columns and labels:
[1] = molecular target: T1, Glucose-dependent insulinotropic receptor (Homo sapiens) (UniProt Q8TDV5); experiment: Agonist activity at human GPR119 transfected in HEK293 cells assessed as cAMP stimulation relative to maximal effect of oleylethanolamine; assay type: functional, cell-based
T1 sequence (whole entry): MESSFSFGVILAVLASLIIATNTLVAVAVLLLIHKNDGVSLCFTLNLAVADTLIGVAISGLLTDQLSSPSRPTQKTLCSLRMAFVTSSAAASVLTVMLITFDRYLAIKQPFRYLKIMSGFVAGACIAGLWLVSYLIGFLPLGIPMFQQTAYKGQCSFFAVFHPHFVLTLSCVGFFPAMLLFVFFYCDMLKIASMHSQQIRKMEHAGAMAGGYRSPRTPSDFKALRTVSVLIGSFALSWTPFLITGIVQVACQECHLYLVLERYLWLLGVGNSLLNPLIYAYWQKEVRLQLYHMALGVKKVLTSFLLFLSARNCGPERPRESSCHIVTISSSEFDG
Procedure, shortened: (§1)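 HEK293 cells seeded at 4 × 10³ cells/well and grown 24 h, then transiently transfected with a human GPR119 expression plasmid by lipofection. After 24 h, compounds were applied in KRBH buffer with 0.1% BSA and IBMX for 60 min at 37 °C. Cells were lysed 10 min at room temperature (phosphate/KF/Triton, pH 7.0), and cAMP was read by HTRF.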

[2] = molecular target: T2, Glucose-dependent insulinotropic receptor (Homo sapiens, UniProt Q8TDV5); experiment: Agonist activity at human GPR119 transfected in HEK293 cells assessed as concentration for 50 % cAMP stimulation of oleylethanolamine; assay type: functional, cell-based; procedure, shortened: as §1
T2 sequence (Q8TDV5 whole entry): T1 sequence (whole entry)

Row | Emax [1] | EC50 [2] | Compound
1 | 116% |  | CC(C)(C)OC(=O)N1[C@@H]2CC[C@H]1C[C@@H](Oc1ncnc(Nc3ccc(S(C)(=O)=O)cc3F)c1[N+](=O)[O-])C2 (stereo in doubt; 12) [listing 1 of 2 here]
2 |  | 1.5 nM | CC(C)(C)OC(=O)N1[C@@H]2CC[C@H]1C[C@@H](Oc1ncnc(Nc3ccc(S(C)(=O)=O)cc3F)c1[N+](=O)[O-])C2 (stereo in doubt; 12) [listing 2 of 2 here]
3 | 69% |  | CC(C)(C)OC(=O)N1[C@@H]2CC[C@H]1C[C@@H](Oc1ncnc(Nc3ccc(S(C)(=O)=O)cc3)c1[N+](=O)[O-])C2 (stereo in doubt; 13) [listing 1 of 2 here]
4 |  | 14.5 nM | CC(C)(C)OC(=O)N1[C@@H]2CC[C@H]1C[C@@H](Oc1ncnc(Nc3ccc(S(C)(=O)=O)cc3)c1[N+](=O)[O-])C2 (stereo in doubt; 13) [listing 2 of 2 here]
5 | 41% | > 10000 nM | CC(C)(C)OC(=O)N1[C@@H]2CC[C@H]1C[C@@H](CNc1ncnc(Nc3ccc(S(C)(=O)=O)cc3)c1[N+](=O)[O-])C2
6 | 99% | 1.5 nM | CC(C)(C)OC(=O)N1[C@@H]2CC[C@H]1C[C@H](Nc1ncnc(Nc3ccc(S(C)(=O)=O)cc3F)c1[N+](=O)[O-])C2
7 | 65% |  | CC(C)(C)OC(=O)N1[C@@H]2CC[C@H]1C[C@@H](Oc1ncnc(Nc3ccc(S(C)(=O)=O)cc3F)c1[N+](=O)[O-])C2 (stereo in doubt; 14) [listing 1 of 2 here]
8 | 100% |  | CCCCCCCC/C=C\CCCCCCCC(=O)NCCO
9 | 139% | 11.5 nM | CC(C)(C)OC(=O)N1[C@@H]2CC[C@H]1C[C@H](Nc1ncnc(Nc3ccc(S(C)(=O)=O)cc3)c1[N+](=O)[O-])C2
10 |  | 1.4 nM | CC(C)(C)OC(=O)N1[C@@H]2CC[C@H]1C[C@@H](Oc1ncnc(Nc3ccc(S(C)(=O)=O)cc3F)c1[N+](=O)[O-])C2 (stereo in doubt; 14) [listing 2 of 2 here]
11 | 99% |  | CC(C)(C)OC(=O)N1[C@@H]2CC[C@H]1C[C@@H](Oc1ncnc(Nc3ccc(S(C)(=O)=O)cc3)c1[N+](=O)[O-])C2 (stereo in doubt; 11) [listing 1 of 2 here]
12 | 53% | 6.7 nM | CC(C)(C)OC(=O)N1[C@@H]2CC[C@H]1C[C@@H](CNc1ncnc(Nc3ccc(S(C)(=O)=O)cc3F)c1[N+](=O)[O-])C2
13 |  | 4.9 nM | CC(C)(C)OC(=O)N1[C@@H]2CC[C@H]1C[C@@H](Oc1ncnc(Nc3ccc(S(C)(=O)=O)cc3)c1[N+](=O)[O-])C2 (stereo in doubt; 11) [listing 2 of 2 here]
